Measured values as given in ChEMBL document CHEMBL3632581, “Dimers of Melampomagnolide B Exhibit Potent Anticancer Activity against Hematological and Solid Tumor Cells” (J Med Chem, 2015).
pEC50: −log10 of the molar value.

What was measured:
CCRF-CEM = experiment: Cytotoxicity against human CCRF-CEM cells after 48 hrs by SRB assay; assay type: functional
In short: (§1)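 NCI-60 five-dose screen at 10−8 to 10−4 M. Cells were plated at 5,000–40,000/well in RPMI 1640 with 5% FBS and 2 mM L-glutamine, then preincubated 24 h, and time-zero plates were TCA-fixed. Compound was added from DMSO stocks and exposed 48 h at 37 °C. Cells were TCA-fixed, SRB-stained, and read at 515 nm. LC50 is the concentration halving the cell population through cell death.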

HL-60(TB) = experiment: Cytotoxicity against human HL-60(TB) cells after 48 hrs by SRB assay; assay type: functional; settings: HL-60, 48 h; in short: as §1
MOLT-4 = experiment: Cytotoxicity against human MOLT4 cells after 48 hrs by SRB assay; assay type: functional; settings: MOLT-4, 48 h; in short: as §1
SR = experiment: Cytotoxicity against human SR cells after 48 hrs by SRB assay; assay type: functional
In short: (§2)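 NCI-60 screen: cells grown in RPMI 1640 with 5% FBS and 2 mM L-glutamine, plated at 5,000–40,000 cells/well by doubling time, and preincubated 24 h at 37 °C before drug. Drug was diluted from DMSO stock and given at five concentrations, 10−4 to 10−8 M, for 48 h. Cells fixed with cold TCA, SRB stained, OD read at 515 nm against time-zero and vehicle plates. LC50 taken as the concentration that halves cell population through cell death.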

[1] = Cytotoxicity against human EKVX cells after 48 hrs by SRB assay; assay type: functional; in short: as §1
HOP-62 = experiment: Cytotoxicity against human HOP62 cells after 48 hrs by SRB assay; assay type: functional; settings: HOP-62, 48 h; in short: as §1
HOP-92 = experiment: Cytotoxicity against human HOP92 cells after 48 hrs by SRB assay; assay type: functional; settings: HOP-92, 48 h; in short: as §1
NCI-H226 = experiment: Cytotoxicity against human NCI-H226 cells after 48 hrs by SRB assay; assay type: functional; settings: NCI-H226, 48 h; in short: as §1
NCI-H522 = experiment: Cytotoxicity against human NCI-H522 cells after 48 hrs by SRB assay; assay type: functional; settings: NCI-H522, 48 h; in short: as §1
COLO 205 = experiment: Cytotoxicity against human COLO205 cells after 48 hrs by SRB assay; assay type: functional; settings: COLO 205, 48 h; in short: as §1
HCC 2998 = experiment: Cytotoxicity against human HCC2998 cells after 48 hrs by SRB assay; assay type: functional; settings: HCC 2998, 48 h; in short: as §1
HCT-15 = experiment: Cytotoxicity against human HCT15 cells after 48 hrs by SRB assay; assay type: functional; settings: HCT-15, 48 h; in short: as §1
HT-29 = experiment: Cytotoxicity against human HT-29 cells after 48 hrs by SRB assay; assay type: functional; settings: HT-29, 48 h; in short: as §1
KM12 = experiment: Cytotoxicity against human KM12 cells after 48 hrs by SRB assay; assay type: functional; settings: KM12, 48 h; in short: as §1
SW-620 = experiment: Cytotoxicity against human SW620 cells after 48 hrs by SRB assay; assay type: functional; settings: SW-620, 48 h; in short: as §2
SF-268 = experiment: Cytotoxicity against human SF268 cells after 48 hrs by SRB assay; assay type: functional; settings: SF-268, 48 h; in short: as §1
SF-539 = experiment: Cytotoxicity against human SF539 cells after 48 hrs by SRB assay; assay type: functional; settings: SF-539, 48 h; in short: as §1
SNB-75 = experiment: Cytotoxicity against human SNB75 cells after 48 hrs by SRB assay; assay type: functional; settings: SNB-75, 48 h; in short: as §1
U-251 = experiment: Cytotoxicity against human U251 cells after 48 hrs by SRB assay; assay type: functional; settings: U-251, 48 h; in short: as §2
LOX IMVI = experiment: Cytotoxicity against human LOXIMVI cells after 48 hrs by SRB assay; assay type: functional; in short: as §1
MDA-MB-435 = experiment: Cytotoxicity against human MDA-MB-435 cells after 48 hrs by SRB assay; assay type: functional; settings: MDA-MB-435, 48 h; in short: as §1
UACC-62 = experiment: Cytotoxicity against human UACC62 cells after 48 hrs by SRB assay; assay type: functional; settings: UACC-62, 48 h; in short: as §2
OVCAR-3 = experiment: Cytotoxicity against human OVCAR3 cells after 48 hrs by SRB assay; assay type: functional; settings: OVCAR-3, 48 h; in short: as §1
A498 = experiment: Cytotoxicity against human A498 cells after 48 hrs by SRB assay; assay type: functional; settings: A498, 48 h; in short: as §1
CAKI-1 = experiment: Cytotoxicity against human Caki1 cells after 48 hrs by SRB assay; assay type: functional; settings: CAKI-1, 48 h; in short: as §1
SN12C = experiment: Cytotoxicity against human SN12C cells after 48 hrs by SRB assay; assay type: functional; in short: as §1
UO-31 = experiment: Cytotoxicity against human UO31 cells after 48 hrs by SRB assay; assay type: functional; settings: UO-31, 48 h; in short: as §2
DU-145 = experiment: Cytotoxicity against human DU145 cells after 48 hrs by SRB assay; assay type: functional; settings: DU-145, 48 h; in short: as §1
MDA-MB-231 = experiment: Cytotoxicity against human MDA-MB-231 cells after 48 hrs by SRB assay; assay type: functional; settings: MDA-MB-231, 48 h; in short: as §1
[2] = Cytotoxicity against human Hs 578T cells after 48 hrs by SRB assay; assay type: functional; in short: as §1
BT-549 = experiment: Cytotoxicity against human BT549 cells after 48 hrs by SRB assay; assay type: functional; settings: BT-549, 48 h; in short: as §1
T47D = experiment: Cytotoxicity against human T47D cells after 48 hrs by SRB assay; assay type: functional; in short: as §2
[3] = Antileukemic activity against human AML01 cells after 24 hrs by annexin V/7-AAD staining-based flow cytometric analysis; assay type: functional, cell-based
In short: (§3)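 Primary AML specimens from consenting donors, isolated by Ficoll-Paque gradient and sometimes cryopreserved. Cells were held 1 h in serum-free IMDM with 20% BIT 9500, LDL and β-mercaptoethanol before drug (DMSO stock diluted in PBS, ≤0.5% DMSO final). Exposure was 24 h over 0.5-10 μM. Annexin V/7-AAD double-negative cells, normalized to vehicle, gave the EC50. Run in triplicate.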

[4] = Antileukemic activity against human AML02 cells after 24 hrs by annexin V/7-AAD staining-based flow cytometric analysis; assay type: functional, cell-based; in short: as §3
[5] = Antileukemic activity against human AML04 cells after 24 hrs by annexin V/7-AAD staining-based flow cytometric analysis; assay type: functional, cell-based; in short: as §3
[6] = read-out: LC50 (the source's name)

Compound: C=C1C(=O)O[C@H]2[C@H]1CC/C(COC(=O)NCCCCNC(=O)OC/C1=C/CC[C@@]3(C)O[C@H]3[C@H]3OC(=O)C(=C)[C@@H]3CC1)=C\CC[C@@]1(C)O[C@@H]21
- GI50 (CCRF-CEM): 0.27 µM
- CC50 (CCRF-CEM; [6]): > 100 µM
- GI50 (HL-60(TB)): 0.25 µM
- CC50 (HL-60(TB); [6]): > 100 µM
- GI50 (MOLT-4): 1.47 µM
- CC50 (MOLT-4; [6]): > 100 µM
- GI50 (SR): 0.54 µM
- CC50 (SR; [6]): > 100 µM
- GI50 [1]: 3.69 µM
- CC50 [1, 6]: 37.3 µM
- GI50 (HOP-62): 3.84 µM
- CC50 (HOP-62; [6]): 46.1 µM
- GI50 (HOP-92): 0.28 µM
- CC50 (HOP-92; [6]): 46.1 µM
- GI50 (NCI-H226): 11.4 µM
- CC50 (NCI-H226; [6]): 81.6 µM
- GI50 (NCI-H522): 0.16 µM
- CC50 (NCI-H522; [6]): 0.84 µM
- GI50 (COLO 205): 0.46 µM
- CC50 (COLO 205; [6]): 5.79 µM
- GI50 (HCC 2998): 2.35 µM
- CC50 (HCC 2998; [6]): 9.73 µM
- GI50 (HCT-15): 5.61 µM
- CC50 (HCT-15; [6]): 56.3 µM
- GI50 (HT-29): 0.6 µM
- CC50 (HT-29; [6]): > 100 µM
- GI50 (KM12): 3.18 µM
- CC50 (KM12; [6]): 43.3 µM
- GI50 (SW-620): 0.58 µM
- CC50 (SW-620; [6]): 5.56 µM
- GI50 (SF-268): 3.18 µM
- CC50 (SF-268; [6]): 51 µM
- GI50 (SF-539): 1.55 µM
- CC50 (SF-539; [6]): 8.84 µM
- GI50 (SNB-75): 2.19 µM
- CC50 (SNB-75; [6]): 66.3 µM
- GI50 (U-251): 2.94 µM
- CC50 (U-251; [6]): 33.3 µM
- GI50 (LOX IMVI): 0.51 µM
- CC50 (LOX IMVI; [6]): 5.15 µM
- GI50 (MDA-MB-435): 1.24 µM
- CC50 (MDA-MB-435; [6]): 9.42 µM
- GI50 (UACC-62): 0.75 µM
- CC50 (UACC-62; [6]): 7.06 µM
- GI50 (OVCAR-3): 0.69 µM
- CC50 (OVCAR-3; [6]): 4.76 µM
- GI50 (A498): 6.36 µM
- CC50 (A498; [6]): 43.9 µM
- GI50 (CAKI-1): 10.8 µM
- CC50 (CAKI-1; [6]): 49.1 µM
- GI50 (SN12C): 2.75 µM
- CC50 (SN12C; [6]): 39.5 µM
- GI50 (UO-31): 7.61 µM
- CC50 (UO-31; [6]): 47.7 µM
- GI50 (DU-145): 3.21 µM
- LC50 (concentration killing half the cells) (DU-145): 33.8 µM
- GI50 (MDA-MB-231): 1.53 µM
- LC50 (MDA-MB-231): 6.83 µM
- GI50 [2]: 2.54 µM
- CC50 [2, 6]: > 100 µM
- GI50 (BT-549): 1.6 µM
- LC50 (BT-549): 8.23 µM
- GI50 (T47D): 1.51 µM
- CC50 (T47D; [6]): > 100 µM
- pEC50 [3]: 5.66
- pEC50 [4]: 5.70
- pEC50 [5]: 5.38
